Measured values taken from ChEMBL document CHEMBL5329156, “Discovery and development of novel substituted monohydrazides as potent antifungal agents” (RSC Med Chem, 2023).
Converted amounts (≈) assume the structure as drawn.

Tests used:
[1] = test system: Candida albicans; experiment: Antifungal activity against Candida albicans ATCC 10231 assessed as fungal growth inhibition by double dilution method; format: functional
Method in brief: (§1)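 Broth microdilution after CLSI M27-A3/M38-A2 with minor changes. Single colony grown overnight in YPD at 35 °C, 200 rpm. Compound final range 0.06-31.3 µg/mL; incubated 48 h at 35 °C.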

[2] = test system: Candida albicans; experiment: Antifungal activity against Candida albicans ATCC 64124 assessed as fungal growth inhibition by double dilution method; format: functional
Method in brief: (§2)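 Broth microdilution after CLSI M27-A3/M38-A2 with minor modifications. A single colony was grown overnight in YPD at 35 °C with shaking at 200 rpm. Cells were mixed 1:1 with compound (final 0.06-31.3 µg/mL, from DMSO stocks) and incubated 48 h at 35 °C.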

[3] = test system: Candida albicans; experiment: Antifungal activity against itraconazole/fluconazole susceptible Candida albicans ATCC MYA-2876 assessed as fungal growth inhibition by double dilution method; format: functional; method in brief: as §2
[4] = test system: Candida albicans; experiment: Antifungal activity against itraconazole/fluconazole resistant Candida albicans ATCC 90819 assessed as fungal growth inhibition by double dilution method; format: functional; method in brief: as §2
[5] = test system: Candida albicans; experiment: Antifungal activity against itraconazole/fluconazole susceptible Candida albicans ATCC MYA-2310 assessed as fungal growth inhibition by double dilution method; format: functional; method in brief: as §2
[6] = test system: Candida albicans; experiment: Antifungal activity against itraconazole/fluconazole resistant Candida albicans ATCC MYA-1237 assessed as fungal growth inhibition by double dilution method; format: functional; method in brief: as §2
[7] = test system: Candida albicans; experiment: Antifungal activity against itraconazole/fluconazole resistant Candida albicans ATCC MYA-1003 assessed as fungal growth inhibition by double dilution method; format: functional; method in brief: as §2
[8] = test system: Nakaseomyces glabratus; experiment: Antifungal activity against Candida glabrata ATCC 2001 assessed as fungal growth inhibition by double dilution method; format: functional; method in brief: as §1
[9] = test system: Pichia kudriavzevii; experiment: Antifungal activity against Pichia kudriavzevii ATCC 6258 assessed as fungal growth inhibition by double dilution method; format: functional; method in brief: as §1
[10] = test system: Nakaseomyces glabratus; experiment: Antifungal activity against Candida glabrata ATCC 22019 assessed as fungal growth inhibition by double dilution method; format: functional; method in brief: as §1
[11] = test system: [Candida] auris; experiment: Antifungal activity against Candida auris AR Bank # 0384 assessed as fungal growth inhibition by double dilution method; format: functional; conditions: Candidozyma auris; method in brief: as §1
[12] = test system: [Candida] auris; experiment: Antifungal activity against Candida auris AR Bank # 0390 assessed as fungal growth inhibition by double dilution method; format: functional; conditions: Candidozyma auris; method in brief: as §1
[13] = test system: Cryptococcus neoformans; experiment: Antifungal activity against Cryptococcus neoformans ATCC MYA-895 assessed as fungal growth inhibition by double dilution method; format: functional; method in brief: as §1
[14] = test system: Aspergillus terreus; experiment: Antifungal activity against Aspergillus terreus ATCC MYA-3633 assessed as fungal growth inhibition by double dilution method; format: functional
[15] = test system: Aspergillus fumigatus; experiment: Antifungal activity against Aspergillus fumigatus NRRL 163 assessed as fungal growth inhibition by double dilution method; format: functional
[16] = test system: Aspergillus flavus; experiment: Antifungal activity against Aspergillus flavus ATCC MYA-3631 assessed as fungal growth inhibition by double dilution method; format: functional
[17] = test system: Aspergillus nidulans; experiment: Antifungal activity against Aspergillus nidulans ATCC 38163 assessed as fungal growth inhibition by double dilution method; format: functional
[18] = test system: Aspergillus fumigatus; experiment: Antifungal activity against Aspergillus fumigatus NRRL 5109 assessed as fungal growth inhibition by double dilution method; format: functional
[19] = test system: Aspergillus fumigatus; experiment: Antifungal activity against Aspergillus fumigatus NRRL 6113 assessed as fungal growth inhibition by double dilution method; format: functional
[20] = test system: [Candida] auris; experiment: Antifungal activity against Candida auris AR Bank # 381 assessed as fungal growth inhibition by double dilution method; format: functional; conditions: Candidozyma auris; method in brief: as §1
[21] = test system: [Candida] auris; experiment: Antifungal activity against Candida auris AR Bank # 382 assessed as fungal growth inhibition by double dilution method; format: functional; conditions: Candidozyma auris; method in brief: as §1
[22] = test system: [Candida] auris; experiment: Antifungal activity against Candida auris AR Bank # 383 assessed as fungal growth inhibition by double dilution method; format: functional; conditions: Candidozyma auris; method in brief: as §1
[23] = test system: [Candida] auris; experiment: Antifungal activity against Candida auris AR Bank # 384 assessed as fungal growth inhibition by double dilution method; format: functional; conditions: Candidozyma auris; method in brief: as §1
[24] = test system: [Candida] auris; experiment: Antifungal activity against Candida auris AR Bank # 385 assessed as fungal growth inhibition by double dilution method; format: functional; conditions: Candidozyma auris; method in brief: as §1
[25] = test system: [Candida] auris; experiment: Antifungal activity against Candida auris AR Bank # 386 assessed as fungal growth inhibition by double dilution method; format: functional; conditions: Candidozyma auris; method in brief: as §1
[26] = test system: [Candida] auris; experiment: Antifungal activity against Candida auris AR Bank # 387 assessed as fungal growth inhibition by double dilution method; format: functional; conditions: Candidozyma auris; method in brief: as §1
[27] = test system: [Candida] auris; experiment: Antifungal activity against Candida auris AR Bank # 388 assessed as fungal growth inhibition by double dilution method; format: functional; conditions: Candidozyma auris; method in brief: as §1
[28] = test system: [Candida] auris; experiment: Antifungal activity against Candida auris AR Bank # 389 assessed as fungal growth inhibition by double dilution method; format: functional; conditions: Candidozyma auris; method in brief: as §1
[29] = test system: [Candida] auris; experiment: Antifungal activity against Candida auris AR Bank # 390 assessed as fungal growth inhibition by double dilution method; format: functional; conditions: Candidozyma auris; method in brief: as §1
[30] = test system: Candida duobushaemulonii; experiment: Antifungal activity against Candida duobushaemulonii AR Bank # 391 assessed as fungal growth inhibition by double dilution method; format: functional; conditions: Candidozyma duobushaemuli; method in brief: as §1
[31] = test system: Candida duobushaemulonii; experiment: Antifungal activity against Candida duobushaemulonii AR Bank # 392 assessed as fungal growth inhibition by double dilution method; format: functional; conditions: Candidozyma duobushaemuli; method in brief: as §1
[32] = test system: [Candida] haemuloni; experiment: Antifungal activity against Candida haemulonii AR Bank # 393 assessed as fungal growth inhibition by double dilution method; format: functional; conditions: Candidozyma haemuli; method in brief: as §1
[33] = test system: Candida duobushaemulonii; experiment: Antifungal activity against Candida duobushaemulonii AR Bank # 394 assessed as fungal growth inhibition by double dilution method; format: functional; conditions: Candidozyma duobushaemuli; method in brief: as §1
[34] = test system: [Candida] haemuloni; experiment: Antifungal activity against Candida haemulonii AR Bank # 395 assessed as fungal growth inhibition by double dilution method; format: functional; conditions: Candidozyma haemuli; method in brief: as §1
[35] = test system: Kodamaea ohmeri; experiment: Antifungal activity against Kodamaea ohmeri AR Bank # 396 assessed as fungal growth inhibition by double dilution method; format: functional; method in brief: as §1
[36] = test system: Pichia kudriavzevii; experiment: Antifungal activity against Pichia kudriavzevii AR Bank # 397 assessed as fungal growth inhibition by double dilution method; format: functional; method in brief: as §1
[37] = test system: Clavispora lusitaniae; experiment: Antifungal activity against Clavispora lusitaniae AR Bank # 398 assessed as fungal growth inhibition by double dilution method; format: functional; method in brief: as §1
[38] = test system: Saccharomyces cerevisiae; experiment: Antifungal activity against Saccharomyces cerevisiae AR Bank # 399 assessed as fungal growth inhibition by double dilution method; format: functional; method in brief: as §1
[39] = test system: Saccharomyces cerevisiae; experiment: Antifungal activity against Saccharomyces cerevisiae AR Bank # 400 assessed as fungal growth inhibition by double dilution method; format: functional; method in brief: as §1
[40] = test system: J774.A1; experiment: Cytotoxicity against J774A.1 cells assessed as reduction in cell viability at 31.3 microg/ml; format: toxicity, cell-based; conditions: mouse, dose 31.3 µg/ml
Method in brief: (§3)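 Cells in DMEM with 10% FBS and 1% Pen/Strep, seeded at 10,000 cells/well and held overnight at 37 °C, 5% CO2. Compounds added at final 31.3-0.12 µg/mL (0.05% DMSO vehicle) for 24 h. Resazurin then added for 6 h; fluorescence read at ex 560/em 590. Triton X-100 1% as positive control; values normalized to vehicle. Run in quadruplicate.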

[41] = test system: HEK293; experiment: Cytotoxicity against human HEK-293 cells assessed as reduction in cell viability at 31.3 microg/ml; format: toxicity, cell-based; conditions: dose 31.3 µg/ml; method in brief: as §3
[42] = test system: HepG2; experiment: Cytotoxicity against human HepG2 cells assessed as reduction in cell viability upto 31.3 microg/ml; format: toxicity, cell-based; conditions: dose < 31.3 µg/ml; method in brief: as §3

## COc1cccc(NNC(=O)c2cnccn2)c1
[1]
  MIC: 0.49 µg/mL (≈ 2.01 µM)
[2]
  MIC: 0.98 µg/mL (≈ 4.01 µM)
[3]
  MIC: 1.95 µg/mL (≈ 7.98 µM)
[4]
  MIC: 1.95 µg/mL (≈ 7.98 µM)
[5]
  MIC: 1.95 µg/mL (≈ 7.98 µM)
[6]
  MIC: 1.95 µg/mL (≈ 7.98 µM)
[7]
  MIC: 0.98 µg/mL (≈ 4.01 µM)
[8]
  MIC: 7.8 µg/mL (≈ 31.9 µM)
[9]
  MIC: 0.49 µg/mL (≈ 2.01 µM)
[10]
  MIC: 1.95 µg/mL (≈ 7.98 µM)
[11]
  MIC: 1.95 µg/mL (≈ 7.98 µM)
[12]
  MIC: 0.98 µg/mL (≈ 4.01 µM)
[13]
  MIC: 0.49 µg/mL (≈ 2.01 µM)
[14]
  MIC: 1.95 µg/mL (≈ 7.98 µM)
[15]
  MIC: 15.6 µg/mL (≈ 63.9 µM)
[16]
  MIC: > 31.3 µg/mL
[17]
  MIC: 1.95 µg/mL (≈ 7.98 µM)
[18]
  MIC: 7.8 µg/mL (≈ 31.9 µM)
[19]
  MIC: > 31.3 µg/mL
[20]
  MIC: 1.95 µg/mL (≈ 7.98 µM)
[21]
  MIC: 0.98 µg/mL (≈ 4.01 µM)
[22]
  MIC: 1.95 µg/mL (≈ 7.98 µM)
[23]
  MIC: 1.95 µg/mL (≈ 7.98 µM)
[24]
  MIC: 7.8 µg/mL (≈ 31.9 µM)
[25]
  MIC: 0.49 µg/mL (≈ 2.01 µM)
[26]
  MIC: 0.98 µg/mL (≈ 4.01 µM)
[27]
  MIC: 3.9 µg/mL (≈ 16 µM)
[28]
  MIC: 0.98 µg/mL (≈ 4.01 µM)
[29]
  MIC: 0.98 µg/mL (≈ 4.01 µM)
[30]
  MIC: 3.9 µg/mL (≈ 16 µM)
[31]
  MIC: 0.98 µg/mL (≈ 4.01 µM)
[32]
  MIC: 0.49 µg/mL (≈ 2.01 µM)
[33]
  MIC: 1.95 µg/mL (≈ 7.98 µM)
[34]
  MIC: 0.49 µg/mL (≈ 2.01 µM)
[35]
  MIC: 0.49 µg/mL (≈ 2.01 µM)
[36]
  MIC: 0.49 µg/mL (≈ 2.01 µM)
[37]
  MIC: 1.95 µg/mL (≈ 7.98 µM)
[38]
  MIC: 7.8 µg/mL (≈ 31.9 µM)
[39]
  MIC: 3.9 µg/mL (≈ 16 µM)
[40]
  Activity: Non-Toxic
[41]
  Activity: Non-Toxic
[42]
  Activity: Non-Toxic
